According to the EternaBench riboswitch data:

System: MS2 coat protein
Assay: apparent Kd, MS2 coat protein; higher = weaker binding; RNA-MaP array; FMN 200 µM where present
How it was run: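 The apparent Kd comes from binding curves fitted cluster by cluster, filtered, and summarised as a median. Those curves followed SNAP-549-labelled MS2 coat protein from 0.7 or 1.5 nM, doubling to 3 µM, on Illumina sequencing-chip clusters where stalled E. coli RNA polymerase had transcribed the designs, without and then with constant ligand. The buffer was 100 mM Tris-HCl pH 7.5, 80 mM KCl, 4 mM MgCl2, BSA, DTT, yeast tRNA and Tween-20, and green signal was normalised to red-channel RNA signal and control-cluster median Fmax.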

[1] = designed as: OFF switch for flavin mononucleotide, no ligand
[2] = ligand present: flavin mononucleotide, designed as: OFF switch for flavin mononucleotide
[3] = designed as: ON switch for flavin mononucleotide, no ligand
[4] = ligand present: flavin mononucleotide, designed as: ON switch for flavin mononucleotide

Row | Sequence | apparent Kd [1] | apparent Kd [2] | apparent Kd [3] | apparent Kd [4]
1 | GCUGCGCGAGGAUAUGCGGUUUGCGCUGUGGCCCGUGGCGUACAUGAGGAUCACCCAUGUAGAAGGCGUGCGGG | 11.6 nM | 12.1 nM | – | –
2 | CAGAUCGAUGUGAGGAUAUCUGUGUUACCCUGUAAGGAGAAGGCACAUGAGGAUCACCCAUGUGAUUCGGUCCU | 40.4 nM | 36.3 nM | – | –
3 | UUAUUAAACAUUAACAUGAGGAUCACCCAUGUCAAAAGACAUGAGGAUAUGGAUCCUAAUUGGAUCCAGAAGGCAUGUAUUAAU | – | – | 156 nM | 15.6 nM
4 | GUGACGAAUGUAGGAUAUGCUGAGGAUAACUCAGCAGAAGGACAUGAGGAUCACCCAUGUACUAUGAGUGAAUAAUAACGUCAC | 82.2 nM | 756 nM | – | –
5 | UUAACAUGCUUAGGAUAUCGGAUUUUUUUUUUUCGAGAAGGAAGAUUCUUUUUUUUUUACAUGAGGAUCACCCAUGUUUAUUUU | 10.2 nM | 5.78 nM | – | –
6 | GGAUAUAUACAGGAGGAUAUGAGAACAAAGACAUGAGGAUCACCCAUGUACAAAAGGUGGAACAAUCAGAAGGUCUAAACAACAAA | – | – | 78.3 nM | 69 nM
7 | UUAAUGUGAGGAUAUGGUAAAGAUAAGAUGAUGAAAGAACUCCAGAAGGCACAUGAGGAUCACCCAUGUAGAUG | 39.5 nM | 86.6 nM | – | –
8 | CAGCGCUGUCGAGAGGAUAUGCGGUGAUGGACAUGAGGAUCACCCAUGUAAGCGAUAGCAUUACGGCAGAAGGCUCUGCAGCUGC | – | – | 25.1 nM | 17.4 nM
9 | AAGGUACGAGGAUAUACAUAGAUACAGAUACAUGUGGAUGUACAUGAGGAUCACCCAUGUAGAAGGCGUAUAUA | 300 nM | 318 nM | – | –
10 | ACCUCACAUGAGGAUCACCCAUGUCAGGAUAUACCCAAAGCUGCGAAAAUAUCCAGCUGUAGAAGGGACAGGCU | 13.9 nM | 16.1 nM | – | –
11 | GGCGGGCACACUGGCCGCUGAAGGAGAAGGCAGUGCACAUGAGGAUCACCCAUGUCGCGUGUGCCUGAGGAUAUCCGUAAAACG | 9.38 nM | 71.4 nM | – | –
12 | GCGGUAUUGUAAGGAUAUACUCUGUGAUGAAGAGUAGAAGGUACUUACAUGAGGAUCACCCAUGUUUAACGUGAAAAUAACCGC | – | – | 47 nM | 22.6 nM
13 | GUUGCUUUCCGAGGAUAUUCAGGGCGUGGAUAUACAUGAGGAUCACCCAUGUGGCGGAAGCCUAGGGAGAAGGCGGGCUGCUUC | – | – | 41.1 nM | 20.5 nM
14 | AAGCUGACAAUAAAUAACUCAAAUACAUGAGGAUCACCCAUGUAGGAUAUGCAGUGGAAUACACUGCAGAAGGACAUAGUCAGC | 13.6 nM | 21.9 nM | – | –
15 | GUAGGCGACCAGAAGGGUGACAUGAGGAUCACCCAUGUAGGUGUGUUCCCGCUUAGGAGCCACCCACAGGAUAUGGUUGGUUAG | – | – | 27.6 nM | 23.9 nM
16 | AAGCACUGAUAAUAAUGUAGAAAUACAUGAGGAUCACCCAUGUAGGAUAUCGUCAGGAAUACUGACGAGAAGGACAUACAGUGC | 16.2 nM | 24.7 nM | – | –
17 | UACAUGAGGAUCACCCAUGUUUUGUCGUGUAUGGUAUUUAUCUAGGAUAUCAAUGUAUUUAUUUAUGAGAAGGAGAAUAUUAAU | 41.1 nM | 39.3 nM | – | –
18 | GUAGCAUACCGAGGAUAUUCAGGGCGUGGAUAGACAUGAGGAUCACCCAUGUGGCGAAAGCCUAGGGAGAAGGCGGAAUGCUAC | – | – | 26.9 nM | 17.6 nM
19 | GGUUGGCGAGGAUAUACAUGAGGAUCACCCAUGUGGUCCUGCGGUAGAAUCGCCCUUUGUAGAAGGCGCGGGUC | 69.5 nM | 72 nM | – | –
20 | AUACCACGAGGAUAUCGUCUAUUUCACAUGAGGAUCACCCAUGUUAUCUUUGUUUCGUUUCGAGAAGGCGUGUUUU | 33.1 nM | 23.2 nM | – | –
21 | UGAUCGAGAGAUCUUAGAUUCUGGUAGGAUAUACAUUAUGUAUUAUAUACAUGAGGAUCACCCAUGUAGAAGGACUAGAGUCUA | 6.7 nM | 11.8 nM | – | –

Row | Sequence | apparent Kd [1] | apparent Kd [2] | apparent Kd [3] | apparent Kd [4]
22 | CUUAAACAUGAGGAUCACCCAUGUGAGGAUAUGAUGCGAAUAAAGAAAGAAGAAAGCAUCAGAAGGCACAUAUG | 86.9 nM | 236 nM | – | –
23 | CGUUGGUCAGGAUAUGGUGGGCUGGUGAGAGGGCCGGGUGGCUAGAAGGGACAUGAGGAUCACCCAUGUACGGC | 40.4 nM | 28.2 nM | – | –
24 | CAUGACAAAGGAUAUACAUGAGGAUCACCCAUGUGGUCAUGGAAGUACGUGUUCUCACGUAGAAGGUUGCAGGG | 12.8 nM | 24.9 nM | – | –
25 | UCCUUGUCCUGAGGAUAUCCGUAGUGACCGAAAGGAGAAGGCAGGACAUGAGGAUCACCCAUGUACCCAGAAAACGUGCAGAGU | 48.1 nM | 525 nM | – | –
26 | GUAGCUAUCGGAGGAUAUUCAUAUCGGAAACGGACAUGAGGAUCACCCAUGUGGCUAAAGCCUUGGGAGAAGGCCGAUAGCUAC | – | – | 120 nM | 7.75 nM
27 | UGGGUUGUUGAGGAUAUCCCGACCGUCUGGUCGGGAGAAGGCAAUACAUGAGGAUCACCCAUGUCACACUUUUC | 32.2 nM | 66.5 nM | – | –
28 | GAUAGGACAGAGAAGGACGUAGCUAGAGAUACUAGCAUAUGAACCUUCACAUGAGGAUCACCCAUGUAGGAUAUCUGUCCUAUC | 3.34 nM | 3.35 nM | – | –
29 | ACAAAUGGAGGAUAUACAUGAGGAUCACCCAUGUUUAUCCUACAUGUGUGAUAAUAAUGUAGAAGGCCAUAUGA | 15.9 nM | 12.5 nM | – | –
30 | CUUAUGUGAGGAUAUGUACAGAAAAAACUGGGUGUAACUGUACAGAAGGCACAUGAGGAUCACCCAUGUGUAUU | 98.5 nM | 34.1 nM | – | –
31 | GCUAGAUUUGCAGGAUAUUGUAAUUUAUUAUUUCAAGAAGGGCAUUACAUGAGGAUCACCCAUGUCAUCCUAUGGUUUACUAGC | 9.57 nM | 23.1 nM | – | –
32 | GCUGCGUAUGCAGGAUAUACAUGAGGAUCACCCAUGUAACUCGAACUCUAAGCGGGUGCGCGCAUGUAGAAGGGCAGGCGAGCC | 35.5 nM | 51.2 nM | – | –
33 | UUUUUAUUUGCAGGAUAUUGUUUUUUAUUACUUCAAGAAGGGCAUUACAUGAGGAUCACCCAUGUCAUCCUAUGGUUUACUAGU | 10.6 nM | 10.4 nM | – | –
34 | AAUAUGAGCUGGAAUAAAACCUUGACAUGAGGAUCACCCAUGUAGGAUAUCAGCACGAUAAGUGCUGAGAAGGACAACCAGCUC | 14.4 nM | 15.6 nM | – | –
35 | GCGUGCGAUAGGACGUCUGAGGGCAGAAGGCACAUGAGGAUCACCCAUGUAACGAUCUCUUCAAGUGAGGAUAUGUGCUCAUUG | 29.7 nM | 114 nM | – | –
36 | GGCGAACGGGCUUACAUGAGGAUCACCCAUGUAGACUCAUGGUAGGAUAUGCUGUACAAAGUACAGCAGAAGGGCCGGUGAGCU | – | – | 89.1 nM | 43.5 nM
37 | AAUUGAAACGUAGGAUAUCGCACAAAUCUAAAACGAGAAGGACGUACAUGAGGAUCACCCAUGUUAAAUGGUGUAGAUUAGAUG | 543 nM | 636 nM | – | –
38 | GUCAGCUCGUGAGGAUAUACAACACUGCUUCGGCAGUGUAUUAACAUCACAUGAGGAUCACCCAUGUAGAAGGCACGAGCUGAU | 4.99 nM | 7.45 nM | – | –
39 | UGGUAGGGAGGAUAUCGGAGACCAAACAUGAGGAUCACCCAUGUGCCAUCCCGUGUAUCUUGAGAAGGUUCUACCA | 14.8 nM | 23.4 nM | – | –
40 | UGGUACUAGGGAGGAUAUGGGAAGAUACAUGAGGAUCACCCAUGUGUAAGAAUGCCGAGAGGCAACUAGAAGGCCCUAGUACCU | – | – | 56 nM | 6.58 nM
41 | UAAAAGUUAGGAUAUACAUGAGGAUCACCCAUGUCGCGGAACCGCGGCGAUUACUCCUGUAGAAGGAACAUCGU | 165 nM | 291 nM | – | –
42 | GCGUGACAUGAGGAUCACCCAUGUGAGGAUAUCUGGAUAAUCUUUAUUUUAGAUAUCCAGAGAAGGCACAUGCU | 162 nM | 117 nM | – | –
